Results on three compounds are retold here after ChEMBL document CHEMBL1121534, “Synthesis and biological activity of 5-(4-chlorobenzoyl)-4-(hydroxymethyl)-1-methyl-1H-pyrrole-2-acetic acid, a major metabolite of zomepirac sodium” (J Med Chem, 1980).

The structures appear in SMILES notation. The source made the active and inactive calls. No cut-off for these calls is given here.

For one assay, the species on record is Homo sapiens. In words: Tested for in vitro inhibition of collagen-induced aggregation of human platelets. It is filed as functional.
Assay [1] concerns Rattus norvegicus. In words: Tested for analgesic activity in acetylcholine-induced body constriction assay. Not Active (NA) upto 100 mg/kg peroral dose. Also on record: dose 100 mg/kg. In kind it is functional, organism-based.
For assay [2], the system named is Rattus norvegicus. The experiment in a line: Tested for effective dose in rat adjuvant-induced polyarthritis (AA) test in II phase. Not Active (NA) up to 125 mg/kg peroral dose. The arrangement: dose 125 mg/kg. It is filed as functional, organism-based.
The test system of assay [3] is Rattus norvegicus. The experiment in a line: Tested for effective dose in rat adjuvant-induced polyarthritis (AA) test in III phase. Not Active (NA) up to 125 mg/kg peroral dose. In kind it is functional, organism-based. Also on record: dose 125 mg/kg.
Assay [4] concerns Rattus norvegicus. The experiment in a line: Tested for analgesic activity in acetylcholine-induced body constriction assay by peroral administration. In kind it is functional. Particulars: po.
For assay [5], the species on record is Rattus norvegicus. The experiment in a line: Tested for effective dose in rat adjuvant-induced polyarthritis (AA) test in II phase. It is filed as functional.
Assay [6] is filed under the species Rattus norvegicus. The experiment in a line: Tested for effective dose in rat adjuvant-induced polyarthritis (AA) test in III phase. In kind it is functional.
Assay [7] concerns Rattus norvegicus. In words: Tested for ulcerogenic activity by peroral administration in rat. In kind it is functional. Summed up: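 Rats were given the compound by mouth at doses up to 100 mg/kg, and ulcerogenic activity was assessed.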

In general, IC50 refers to the midpoint of a concentration-inhibition curve. Read a high IC50 as lower potency. The term ED50 denotes the dose at which the effect has come halfway, by size or by number of responders. `Cn1c(CC(=O)O)cc(CO)c1C(=O)c1ccc(Cl)cc1` returned an IC50 in the assay listed under Homo sapiens of 529000 nM. The ED50 result in the assay with Rattus norvegicus [1], with Rattus norvegicus [2] and in the assay on Rattus norvegicus [3] was “inactive” each time.

Compound `COc1ccc2c(c1)c(CC(=O)O)c(C)n2C(=O)c1ccc(Cl)cc1` [INDOMETHACIN] returned a half-inhibitory concentration (IC50) in the assay filed under Homo sapiens of 1800 nM.

Consider `Cc1cc(CC(=O)[O-])n(C)c1C(=O)c1ccc(Cl)cc1.O.O.[Na+]` [ZOMEPIRAC SODIUM], for which the IC50 in the assay filed under Homo sapiens was found to be 1630 nM. The values for the ED50 in the assay on Rattus norvegicus [4], in the assay listed under Rattus norvegicus [5] and in the assay filed under Rattus norvegicus [6] were 0.72 mg/kg, 0.72 mg/kg and 5.67 mg/kg, respectively. In the assay with Rattus norvegicus [7], the UD50 was 13.9 mg/kg.
